This passage reports Activity and MIC results from ChEMBL document CHEMBL1143425, “Paradoxical growth effect of caspofungin observed on biofilms and planktonic cells of five different Candida species” (2007).

The test system of experiment [1] is Candida orthopsilosis. The experiment in a line: Antimicrobial activity against Candida orthopsilosis BR-A37 grown as planktonic cell assessed as concentration producing paradoxical growth after 48 hrs by XTT reduction assay. The experiment is classed as functional. The method, boiled down:
(§1)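 Planktonic cells were tested by CLSI M27-A2 broth microdilution with caspofungin in water, incubated 48 h. XTT-menadione was added to each well, plates were held 1 h at 35°C in the dark and centrifuged, and supernatant absorbance was read at 490 nm. MIC was defined as 50% decrease in metabolic activity versus drug-free control. PG was defined as ≥20% of control activity at concentrations above MIC.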
(Formazan colour is commonly taken as a measure of viable cells.)

The test system of experiment [2] is Candida orthopsilosis. The experiment in a line: Antimicrobial activity against Candida orthopsilosis BR-A32 grown as planktonic cell assessed as paradoxical growth after 48 hrs by XTT reduction assay. It is filed as functional, organism-based. The method, boiled down:
as §1

Experiment [3] has as its system Candida orthopsilosis. The experiment in a line: Antimicrobial activity against Candida orthopsilosis BR-A34 grown as planktonic cell assessed as concentration producing paradoxical growth after 48 hrs by XTT reduction assay. The experiment is classed as functional. In a few lines:
as §1

Experiment [4] deals with Candida tropicalis. The experiment in a line: Antimicrobial activity against Candida tropicalis BR-A20 grown as biofilm assessed as concentration producing paradoxical growth after 48 hrs by XTT reduction assay. It is filed as functional. The method, boiled down: (§2)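 Clinical isolates were grown overnight (18 h, 35°C, 120 rpm) in RPMI 1640 with MOPS, pH 7.0, then washed and set to ~1 × 10^7 cells/ml. Cells attached for 1.5 h at 37°C, 75 rpm, then biofilms grew 24 h. Caspofungin was given as doubling dilutions of 2–1,024 μg/ml for 48 h at 35°C, 75 rpm. Read-out was XTT-menadione in PBS, 1 h at 35°C in the dark, A490, cell-free blank subtracted. MIC was a 50% drop in activity versus drug-free; PG was >50% of control above MIC. Run in duplicate.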

Experiment [5] relates to Candida parapsilosis. The experiment in a line: Antimicrobial activity against Candida parapsilosis BR-A31 grown as planktonic cell assessed as paradoxical growth after 48 hrs by XTT reduction assay. It is filed as functional, organism-based. The method, boiled down:
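Planktonic broth microdilution followed CLSI M27-A2, with caspofungin dissolved in water. After 48 h, XTT-menadione was added to each well and plates were incubated 1 h at 35°C in the dark. Cells were pelleted by centrifugation and the supernatant was read at 490 nm. MIC was the lowest concentration giving a 50% drop in metabolic activity versus the drug-free control. PG was ≥20% of drug-free activity above the MIC.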

Experiment [6] relates to Candida tropicalis. The experiment in a line: Effect on morphology in Candida tropicalis grown as biofilm assessed as inhibition of hyphae and pseudohyphae at 8 ug/ml after 48 hrs. It is filed as functional, organism-based. The method, boiled down: (§3)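 Overnight RPMI 1640 cultures (MOPS, pH 7.0) were washed and set to about 1 × 10^7 cells/ml, then attached to polystyrene wells for 1.5 h at 37°C at 75 rpm. After 24 h biofilm growth, wells were washed and given doubling caspofungin dilutions (2–1,024 μg/ml in RPMI) for 48 h at 35°C at 75 rpm. Biofilms were viewed in situ by inverted light microscopy at ×200 alongside drug-free wells.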

In experiment [7] the test system is Candida tropicalis. The experiment in a line: Antimicrobial activity against Candida tropicalis BR-A8 grown as planktonic cell after 48 hrs by XTT reduction assay. The experiment is classed as functional. The method, boiled down: (§4)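 Planktonic broth microdilution followed CLSI M27-A2, with caspofungin dissolved in water. After 48 h, XTT-menadione was added to the wells and plates were kept 1 h at 35°C in the dark. Plates were then centrifuged and supernatant A490 was read. MIC was the lowest concentration giving a 50% decrease in metabolic activity versus drug-free control. Paradoxical growth was defined as ≥20% of control activity above the MIC.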

Experiment [8] has as its system Candida parapsilosis. The experiment in a line: Antimicrobial activity against Candida parapsilosis BR-A28 grown as planktonic cell after 48 hrs by XTT reduction assay. The following applies: Lodderomyces parapsilosis. It is filed as functional. The method, boiled down:
as §4

The test system of the next experiment is Candida albicans. The experiment in a line: Antimicrobial activity against Candida albicans BR-A2 grown as planktonic cell assessed as concentration producing paradoxical growth after 48 hrs by XTT reduction assay. It is filed as functional. The method, boiled down: as §1
Experiment [9] concerns Candida orthopsilosis. The experiment in a line: Antimicrobial activity against Candida orthopsilosis BR-A38 grown as biofilm assessed as paradoxical growth after 48 hrs by XTT reduction assay. It is filed as functional, organism-based. In a few lines:
(§5)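 Sabouraud-grown cells were shaken overnight (18 h, 120 rpm, 35°C) in RPMI 1640 with MOPS at pH 7.0, then washed and set at ~1 × 10^7 cells/ml. Attachment lasted 1.5 h at 37°C, and growth ran 24 h before challenge. Caspofungin was added in RPMI at 2–1,024 μg/ml (10 doublings) for 48 h at 35°C with shaking. XTT-menadione was read at 490 nm after 1 h at 35°C in the dark, with blank wells subtracted. MIC was taken as 50% reduction versus drug-free wells, and PG as >50% of control above MIC. Assays were run in duplicate.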

The test system of experiment [10] is Candida orthopsilosis. The experiment in a line: Antimicrobial activity against Candida orthopsilosis BR-A32 grown as biofilm after 48 hrs by XTT reduction assay. It is filed as functional. The following applies: Lodderomyces orthopsilosis. The method, boiled down: (§6)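 Isolates were grown on Sabouraud agar (30°C, 24 h), then overnight in RPMI 1640 with MOPS, pH 7.0, at 35°C with shaking. Cells were washed and set to ~1 × 10^7 cells/ml, attached 1.5 h at 37°C, and grown 24 h. Biofilms were then exposed to caspofungin in 10 twofold dilutions (2–1,024 μg/ml) for 48 h at 35°C with shaking. Read-out was XTT-menadione, 1 h, 35°C, dark, A490, cell-free blank subtracted. MIC was the 50% drop in activity versus drug-free control. Tested in duplicate.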

In experiment [11] the test system is Candida metapsilosis. The experiment in a line: Antimicrobial activity against Candida metapsilosis BR-A43 grown as biofilm assessed as concentration producing paradoxical growth after 48 hrs by XTT reduction assay. The experiment is classed as functional. In a few lines: as §5
Experiment [12] deals with Candida metapsilosis. The experiment in a line: Antimicrobial activity against Candida metapsilosis BR-A41 grown as biofilm after 48 hrs by XTT reduction assay. It is filed as functional. The note with it: Lodderomyces metapsilosis. The method, boiled down: as §5
Experiment [13] concerns Candida tropicalis. The experiment in a line: Effect on morphology in Candida tropicalis grown as biofilm assessed as rounding and clumping at 8 ug/ml after 48 hrs. It is filed as functional, organism-based. In a few lines:
as §3

In experiment [14] the test system is Candida tropicalis. The experiment in a line: Antimicrobial activity against Candida tropicalis BR-A20 grown as biofilm after 48 hrs by XTT reduction assay. It is filed as functional. In a few lines: as §6
Experiment [15] concerns Candida metapsilosis. The experiment in a line: Antimicrobial activity against Candida metapsilosis BR-A42 grown as biofilm assessed as concentration producing paradoxical growth after 48 hrs by XTT reduction assay. The experiment is classed as functional. In a few lines:
as §5

Experiment [16] relates to Candida parapsilosis. The experiment in a line: Antimicrobial activity against Candida parapsilosis BR-A25 grown as biofilm assessed as concentration producing paradoxical growth after 48 hrs by XTT reduction assay. The experiment is classed as functional. In a few lines: as §2
Experiment [17] has as its system Candida parapsilosis. The experiment in a line: Antimicrobial activity against Candida parapsilosis 22019 grown as planktonic cell after 48 hrs by XTT reduction assay. It is filed as functional. The note with it: Lodderomyces parapsilosis, 22019, 48 h. In a few lines: as §4
The test system of experiment [18] is Candida orthopsilosis. The experiment in a line: Antimicrobial activity against Candida orthopsilosis BR-A39 grown as planktonic cell assessed as paradoxical growth after 48 hrs by XTT reduction assay. It is filed as functional, organism-based. The method, boiled down: as §1
Experiment [19] concerns Candida metapsilosis. The experiment in a line: Antimicrobial activity against Candida metapsilosis BR-A44 grown as biofilm after 48 hrs by XTT reduction assay. It is filed as functional. The following applies: Lodderomyces metapsilosis. The method, boiled down:
as §5

Experiment [20] deals with Candida metapsilosis. The experiment in a line: Antimicrobial activity against Candida metapsilosis BR-A40 grown as biofilm assessed as concentration producing paradoxical growth after 48 hrs by XTT reduction assay. It is filed as functional. The method, boiled down: as §5
For experiment [21], the system named is Candida orthopsilosis. The experiment in a line: Antimicrobial activity against Candida orthopsilosis BR-A34 grown as planktonic cell after 48 hrs by XTT reduction assay. The note with it: Lodderomyces orthopsilosis. It is filed as functional. In a few lines: as §1
Experiment [22] concerns Candida metapsilosis. The experiment in a line: Antimicrobial activity against Candida metapsilosis BR-A42 grown as biofilm after 48 hrs by XTT reduction assay. It is filed as functional. The following applies: Lodderomyces metapsilosis. The method, boiled down:
as §5

Experiment [23] deals with Candida orthopsilosis. The experiment in a line: Effect on morphology in Candida orthopsilosis grown as biofilm assessed as rounding and clumping at 32 ug/ml after 48 hrs. It is filed as functional, organism-based. The method, boiled down:
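Biofilms formed in RPMI 1640 wells were exposed to caspofungin for 48 h and compared with drug-free control wells. Wells were examined in the plate under an inverted light microscope at ×200 and photographed.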

≈ marks a conversion by molar mass, not a printed value. Calls of active or inactive are those of the source.

Consider `CC[C@H](C)C[C@H](C)CCCCCCCCC(=O)N[C@H]1C[C@@H](O)[C@@H](NCCN)NC(=O)[C@@H]2[C@@H](O)CCN2C(=O)[C@H]([C@H](O)CCN)NC(=O)[C@H]([C@H](O)[C@@H](O)c2ccc(O)cc2)NC(=O)[C@@H]2C[C@@H](O)CN2C(=O)[C@H]([C@@H](C)O)NC1=O` [CASPOFUNGIN], for which the Activity in the experiment on Candida orthopsilosis [1] was determined as 32 µg/mL; in the experiment on Candida orthopsilosis [3], 4 µg/mL; in the experiment with Candida tropicalis [4] it was 8 µg/mL; in the experiment on Candida albicans, 16 µg/mL; with Candida metapsilosis [11] it was 16 µg/mL; in the experiment on Candida metapsilosis [15] it was 32 µg/mL. Further, the Activity in the experiment with Candida parapsilosis [16] and in the experiment with Candida metapsilosis [20] was 16 µg/mL throughout. Moreover, the result with Candida orthopsilosis [2], in the experiment on Candida parapsilosis [5] and in the experiment with Candida orthopsilosis [18] was inactive. Besides, the result in the experiment on Candida tropicalis [6], in the experiment on Candida orthopsilosis [9], with Candida tropicalis [13] and in the experiment on Candida orthopsilosis [23] was Active. The MIC against Candida tropicalis [7] stood at 1 µg/mL (≈ 0.915 µM); against Candida parapsilosis [8] it was 2 µg/mL (≈ 1.83 µM); with Candida orthopsilosis [10], 2 µg/mL (≈ 1.83 µM); against Candida metapsilosis [12], 2 µg/mL (≈ 1.83 µM); with Candida tropicalis [14], 2 µg/mL (≈ 1.83 µM); in the experiment on Candida parapsilosis [17], 2 µg/mL (≈ 1.83 µM). The MIC in the experiment on Candida metapsilosis [19] turned out to be 2 µg/mL (≈ 1.83 µM); in the experiment with Candida orthopsilosis [21] it was 1 µg/mL (≈ 0.915 µM); in the experiment on Candida metapsilosis [22] it was 2 µg/mL (≈ 1.83 µM).
